Test results: ChEMBL document CHEMBL1124901 (J Med Chem, 1990)
pKd: −log10 of the molar value. One block for each compound: values may come before it.

Legend:
[1] = Partition coefficient (logP); format: physicochemical; conditions: octanol/water
Dopamine receptor = test: In vitro inhibition of [3H]spiperone binding to Dopamine receptor D2 in Macaca nemestrina striatal membranes; parameters: species or system Striatum, Membrane
How it was run: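 Caudate tissue from adult Macaca nemestrina brains, homogenized in ice-cold 50 mM potassium phosphate pH 7.4, washed twice by centrifugation at 30000g and stored at -70 °C. Assay used 25-50 µg protein in 50 mM Tris-HCl, 120 mM NaCl, 5 mM CaCl2, 1 mM MgCl2, pH 7.4, with 0.2 nM [3H]spiperone for 30 min at 37 °C. Bound ligand was collected by filtration and counted by scintillation. Nonspecific binding was defined with 1 µM cis-flupenthixol. Ki was taken from competitive displacement.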

Rattus norvegicus [2] = test: In vivo tissue biodistribution behavior of high specific activity was determined in rat whole brain at 5 min postinjection of radiolabeled compound; format: ADME, organism-based
How it was run: (§1)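 Female Sprague-Dawley rats (200-250 g) under light ether anesthesia received 50-100 µCi of the 18F-labelled ligand (>1000 Ci/mmol) in 0.2 mL buffered saline into the femoral vein. Food and water were free until decapitation. Blood was drawn by cardiac puncture and the femur and brain regions were taken. Tissues were weighed and gamma counted. Values are %ID/g, mean ± SD of 4-5 rats.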

Rattus norvegicus [3] = test: In vivo tissue biodistribution behavior of high specific activity was determined in rat blood at 30 min postinjection of radiolabeled compound; format: ADME, organism-based; conditions: 0.5 h; how it was run: as §1
Rattus norvegicus [4] = test: In vivo tissue biodistribution behavior of high specific activity was determined in rat blood at 5 min postinjection of radiolabeled compound; format: ADME, organism-based; how it was run: as §1
Rattus norvegicus [5] = test: In vivo tissue biodistribution behavior of high specific activity was determined in rat bone at 30 min postinjection of radiolabeled compound; format: ADME, organism-based, Bone element; conditions: 0.5 h; how it was run: as §1
Rattus norvegicus [6] = test: In vivo tissue biodistribution behavior of high specific activity was determined in rat bone at 5 min postinjection of radiolabeled compound; format: ADME, organism-based, Bone element; how it was run: as §1
Rattus norvegicus [7] = test: In vivo tissue biodistribution behavior of high specific activity was determined in rat cerebellum at 30 min postinjection of radiolabeled compound; format: ADME, organism-based; conditions: 0.5 h; how it was run: as §1
Rattus norvegicus [8] = test: In vivo tissue biodistribution behavior of high specific activity was determined in rat cerebellum at 5 min postinjection of radiolabeled compound; format: ADME, organism-based; how it was run: as §1
Rattus norvegicus [9] = test: In vivo tissue biodistribution behavior of high specific activity was determined in rat striatum at 30 min postinjection of radiolabeled compound; format: ADME, organism-based; conditions: 0.5 h; how it was run: as §1
Rattus norvegicus [10] = test: In vivo tissue biodistribution behavior of high specific activity was determined in rat striatum at 5 min postinjection of radiolabeled compound; format: ADME, organism-based; how it was run: as §1
Rattus norvegicus [11] = test: In vivo tissue biodistribution behavior of high specific activity was determined in rat whole brain at 30 min postinjection of radiolabeled compound; format: ADME, organism-based; conditions: 0.5 h; how it was run: as §1
[12] = In vivo tissue biodistribution behavior of high specific activity was determined in whole brain at 60 min postinjection of radiolabeled compound; format: ADME, organism-based; conditions: 1 h; how it was run: as §1
Rattus norvegicus [13] = test: In vivo tissue biodistribution behavior of high specific activity was determined in rat blood at 60 min postinjection of radiolabeled compound; format: ADME, organism-based; conditions: 1 h; how it was run: as §1
Rattus norvegicus [14] = test: In vivo tissue biodistribution behavior of high specific activity was determined in rat bone at 60 min postinjection of radiolabeled compound; format: ADME, organism-based, Bone element; conditions: 1 h; how it was run: as §1
Rattus norvegicus [15] = test: In vivo tissue biodistribution behavior of high specific activity was determined in rat cerebellum at 60 min postinjection of radiolabeled compound; format: ADME, organism-based; conditions: 1 h; how it was run: as §1
Rattus norvegicus [16] = test: In vivo tissue biodistribution behavior of high specific activity was determined in rat striatum at 60 min postinjection of radiolabeled compound; format: ADME, organism-based; conditions: 1 h; how it was run: as §1
[17] = Dissociation constant of the compound; value ranges from 0.81-1.2 nM; format: physicochemical
Rattus norvegicus [18] = test: In vivo tissue biodistribution behavior of high specific activity was determined in rat whole brain at 60 min postinjection of radiolabeled compound; format: ADME, organism-based; conditions: 1 h; how it was run: as §1

- logP [1]: 1.75
- Ki (Dopamine receptor): 17.3 nM
SMILES: CCCN1CCC[C@H]1CNC(=O)c1c(O)c(Cl)cc(Cl)c1OC

- logP [1]: 1.5
- Ki (Dopamine receptor): 2610 nM
SMILES: COc1c(Cl)cc(Cl)c(O)c1C(=O)NC[C@@H]1CCCN1CCC(C)F (stereo not given in full)

- logP [1]: 2.28
- Ki (Dopamine receptor): 41.1 nM
SMILES: CCCCN1CCC[C@H]1CNC(=O)c1c(O)c(Cl)cc(Cl)c1OC

- logP [1]: 1.5
- Ki (Dopamine receptor): 2620 nM
SMILES: COc1c(Cl)cc(Cl)c(O)c1C(=O)NC[C@H]1CCCN1CCC(C)F (stereo not given in full)

- logP [1]: 0.55
- Ki (Dopamine receptor): 159 nM
SMILES: COc1c(Cl)cc(Cl)c(O)c1C(=O)NC[C@@H]1CCCN1CCF

- Tissue concentration (Rattus norvegicus [2]): 0.52 % injected dose g-1
- Tissue concentration (Rattus norvegicus [3]): 0.07 % injected dose g-1
- Tissue concentration (Rattus norvegicus [4]): 0.16 % injected dose g-1
- Tissue concentration (Rattus norvegicus [5]): 0.23 % injected dose g-1
- Tissue concentration (Rattus norvegicus [6]): 0.2 % injected dose g-1
- Tissue concentration (Rattus norvegicus [7]): 0.05 % injected dose g-1
- Tissue concentration (Rattus norvegicus [8]): 0.42 % injected dose g-1
- Tissue concentration (Rattus norvegicus [9]): 0.09 % injected dose g-1
- Tissue concentration (Rattus norvegicus [10]): 0.62 % injected dose g-1
- Tissue concentration (Rattus norvegicus [11]): 0.06 % injected dose g-1
SMILES: COc1c(Cl)cc(Cl)c(O)c1C(=O)NC[C@@H]1CCCN1CC[18F]

- Tissue concentration (Rattus norvegicus [2]): 1.16 % injected dose g-1
- Tissue concentration [12]: 0.04 % injected dose g-1
- Tissue concentration (Rattus norvegicus [3]): 0.1 % injected dose g-1
- Tissue concentration (Rattus norvegicus [4]): 0.26 % injected dose g-1
- Tissue concentration (Rattus norvegicus [13]): 0.05 % injected dose g-1
- Tissue concentration (Rattus norvegicus [5]): 0.34 % injected dose g-1
- Tissue concentration (Rattus norvegicus [6]): 0.28 % injected dose g-1
- Tissue concentration (Rattus norvegicus [14]): 0.54 % injected dose g-1
- Tissue concentration (Rattus norvegicus [7]): 0.09 % injected dose g-1
- Tissue concentration (Rattus norvegicus [8]): 0.98 % injected dose g-1
- Tissue concentration (Rattus norvegicus [15]): 0.03 % injected dose g-1
- Tissue concentration (Rattus norvegicus [9]): 0.13 % injected dose g-1
- Tissue concentration (Rattus norvegicus [10]): 1.5 % injected dose g-1
- Tissue concentration (Rattus norvegicus [16]): 0.07 % injected dose g-1
- Tissue concentration (Rattus norvegicus [11]): 0.11 % injected dose g-1
SMILES: COc1c(Cl)cc(Cl)c(O)c1C(=O)NC[C@@H]1CCCN1CCC[18F]

- logP [1]: 1.6
- Ki (Dopamine receptor): 88.5 nM
SMILES: COc1c(Cl)cc(Cl)c(O)c1C(=O)NC[C@@H]1CCCN1CCCCF

- pKd [17]: 9.09
SMILES: CCN1CCC[C@H]1CNC(=O)c1c(O)c(Cl)cc(Cl)c1OC [RACLOPRIDE]

- Tissue concentration (Rattus norvegicus [2]): 0.71 % injected dose g-1
- Tissue concentration (Rattus norvegicus [18]): 0.06 % injected dose g-1
- Tissue concentration (Rattus norvegicus [3]): 0.09 % injected dose g-1
- Tissue concentration (Rattus norvegicus [4]): 0.21 % injected dose g-1
- Tissue concentration (Rattus norvegicus [13]): 0.06 % injected dose g-1
- Tissue concentration (Rattus norvegicus [5]): 0.24 % injected dose g-1
- Tissue concentration (Rattus norvegicus [6]): 0.22 % injected dose g-1
- Tissue concentration (Rattus norvegicus [14]): 0.39 % injected dose g-1
- Tissue concentration (Rattus norvegicus [7]): 0.08 % injected dose g-1
- Tissue concentration (Rattus norvegicus [8]): 0.58 % injected dose g-1
- Tissue concentration (Rattus norvegicus [15]): 0.05 % injected dose g-1
- Tissue concentration (Rattus norvegicus [9]): 0.12 % injected dose g-1
- Tissue concentration (Rattus norvegicus [10]): 0.87 % injected dose g-1
- Tissue concentration (Rattus norvegicus [16]): 0.09 % injected dose g-1
- Tissue concentration (Rattus norvegicus [11]): 0.1 % injected dose g-1
SMILES: COc1c(Cl)cc(Cl)c(O)c1C(=O)NC[C@@H]1CCCN1CCCC[18F]

- logP [1]: 1.07
- Ki (Dopamine receptor): 130 nM
SMILES: COc1c(Cl)cc(Cl)c(O)c1C(=O)NC[C@@H]1CCCN1CCCF
